Bioassay records as filed in PubChem BioAssay.
ATG4B inh: inhibitors of human ATG4B cysteine protease; hit rate 0.51% among 340,000; inhibition, % at 8.33 µM; ATG4B cleavage of LC3-PLA2, NBD-HPC fluorescence, 1 h; AID 504462; Q9Y4P1; in the data active = inhibition above about 40%
UCH37 inh: human UCH37 deubiquitinating enzyme inhibition. AID 588478. purified proteasome/UCH37, Ub-AMC cleavage fluorescence. hit rate 0.33% among 330,000. Q9Y5K5. inhibition, % (concentration not given with the values);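 active = mean inhibition over replicate wells above about 20%, limit read from the data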;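 also: 0% = compound-free wells with enzyme and 100% = wells lacking proteasome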
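Reagent: Ub-AMC substrate; assay system: Proteasome-associated human UCH37 deubiquitinase; controls: no-proteasome and no-compound wells; read-out: % inhibition of Ub-AMC cleavage fluorescence; timing: 30 min preincubation with enzyme, 25 min cleavage at room temperature; signal: AMC fluorescence from Ub-AMC cleavage, excitation 355 nm, emission 460 nm; buffer or medium: Tris-HCl pH 7.4 plus ovalbumin, ATP-MgCl2, DTT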
Rin1-Abl PPI inh: human Rin1-Abl interaction inhibition; TR-FRET Rin1/Abl binding, biochemical; inhibition, % at 7.35 µM; hit rate 0.4% among 360,000; AID 588664; in the data active = inhibition above about 5%, passing the limit was not always enough
Target sequence (P00519 whole entry, looked up): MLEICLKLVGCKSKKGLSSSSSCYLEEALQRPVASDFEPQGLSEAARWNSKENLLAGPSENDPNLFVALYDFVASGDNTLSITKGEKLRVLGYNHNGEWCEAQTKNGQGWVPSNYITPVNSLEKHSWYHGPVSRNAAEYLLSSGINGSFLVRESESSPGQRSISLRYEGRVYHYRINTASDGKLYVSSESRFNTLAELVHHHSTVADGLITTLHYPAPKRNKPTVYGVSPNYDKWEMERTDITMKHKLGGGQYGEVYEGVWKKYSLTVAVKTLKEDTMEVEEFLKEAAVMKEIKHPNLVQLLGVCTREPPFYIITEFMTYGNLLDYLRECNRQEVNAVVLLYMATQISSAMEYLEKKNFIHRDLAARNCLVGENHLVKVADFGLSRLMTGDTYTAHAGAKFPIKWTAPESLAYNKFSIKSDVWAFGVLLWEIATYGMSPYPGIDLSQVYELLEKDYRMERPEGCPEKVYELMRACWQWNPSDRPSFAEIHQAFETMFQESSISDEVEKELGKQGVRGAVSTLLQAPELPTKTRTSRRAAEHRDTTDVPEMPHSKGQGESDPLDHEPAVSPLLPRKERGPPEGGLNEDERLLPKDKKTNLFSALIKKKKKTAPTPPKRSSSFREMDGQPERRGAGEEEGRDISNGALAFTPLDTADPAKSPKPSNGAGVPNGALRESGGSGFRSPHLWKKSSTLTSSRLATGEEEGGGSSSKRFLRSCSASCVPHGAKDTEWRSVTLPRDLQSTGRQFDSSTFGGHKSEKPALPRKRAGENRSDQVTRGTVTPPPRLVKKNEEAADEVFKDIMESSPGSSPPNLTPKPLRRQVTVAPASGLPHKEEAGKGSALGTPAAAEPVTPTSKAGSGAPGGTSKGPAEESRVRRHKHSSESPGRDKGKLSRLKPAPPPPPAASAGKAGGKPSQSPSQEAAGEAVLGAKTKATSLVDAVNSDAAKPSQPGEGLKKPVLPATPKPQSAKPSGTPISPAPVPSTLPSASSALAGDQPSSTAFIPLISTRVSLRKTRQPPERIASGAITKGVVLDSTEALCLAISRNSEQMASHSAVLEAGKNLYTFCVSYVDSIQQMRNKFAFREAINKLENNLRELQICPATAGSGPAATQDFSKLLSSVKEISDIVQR
Target sequence (Q13671 whole entry, looked up): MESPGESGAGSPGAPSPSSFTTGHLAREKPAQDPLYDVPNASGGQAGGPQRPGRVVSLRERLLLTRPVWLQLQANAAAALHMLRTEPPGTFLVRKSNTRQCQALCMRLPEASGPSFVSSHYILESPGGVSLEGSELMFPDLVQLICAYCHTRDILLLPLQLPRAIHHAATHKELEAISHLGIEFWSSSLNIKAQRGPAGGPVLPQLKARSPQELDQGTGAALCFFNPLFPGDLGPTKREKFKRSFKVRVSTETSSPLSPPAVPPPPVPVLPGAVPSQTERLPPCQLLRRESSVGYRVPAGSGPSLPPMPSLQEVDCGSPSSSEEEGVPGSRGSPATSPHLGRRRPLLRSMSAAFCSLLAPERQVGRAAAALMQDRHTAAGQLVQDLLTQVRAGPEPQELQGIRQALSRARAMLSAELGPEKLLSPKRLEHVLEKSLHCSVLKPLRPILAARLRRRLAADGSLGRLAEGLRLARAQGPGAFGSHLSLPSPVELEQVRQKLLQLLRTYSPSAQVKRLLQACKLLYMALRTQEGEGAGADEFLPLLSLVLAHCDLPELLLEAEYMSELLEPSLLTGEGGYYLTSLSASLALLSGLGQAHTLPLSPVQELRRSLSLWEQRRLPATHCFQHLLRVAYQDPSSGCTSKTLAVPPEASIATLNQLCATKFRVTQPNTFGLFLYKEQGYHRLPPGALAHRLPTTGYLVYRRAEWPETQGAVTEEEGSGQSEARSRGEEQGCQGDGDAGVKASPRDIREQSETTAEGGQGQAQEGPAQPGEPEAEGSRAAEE
TbMetRS inhib: blocks T. brucei methionyl-tRNA synthetase activity; AID 624268; purified T. brucei MetRS, ATP depletion, Kinase-Glo luminescence; inhibition, % at 11.9 µM; hit rate 0.4% among 360,000;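 active = inhibition above a per-plate cutoff of the control wells' mean inhibition plus 3 SD, cut at about 5.5% in these data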;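 also: 0% = DMSO wells median and 100% = median of wells with control inhibitor compound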
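assay system = parasite MetRS enzyme | timing = 15 min preincubation, 2 h reaction, all 25 °C | evaluation = percent inhibition relative to median high and low control wells | medium = HEPES buffer containing pyrophosphatase, BSA, spermine, DTT | compound = single dose, 11.9 µM final nominal, 0.9% final DMSO | detection = Kinase-Glo luminescence, ATP depletion format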
Tb MetRS conf: Trypanosoma brucei MetRS inhibition confirmed; shares compounds with TbMetRS inhib; T. brucei MetRS enzyme, luminescence (ATP depletion); inhibition, % at 11.9 µM; hit rate 93% among 1,400; AID 624412; in the data active = inhibition above about 7%
Jurkat tox: counter-screen for T. brucei MetRS inhibitors: Jurkat cell cytotoxicity; AID 624413; inhibition, % at 8.3 µM; shares compounds with TbMetRS inhib; Jurkat cells viability, ATP luminescence; hit rate 12% among 1,400; in the data active = inhibition above about 15%;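 also: 0% = vehicle and 100% = reference inhibitor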
Tb MetRS inh FP: T. brucei MetRS inhibition, orthogonal assay. shares compounds with TbMetRS inhib. hit rate 44% among 1,400. purified T. brucei MetRS, fluorescence polarization. AID 651607. inhibition, % at 11.9 µM; in the data active = inhibition above about 17%;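 also: 0% = vehicle wells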
Numbers without * were called inactive; / = not tested or not shown. Compounds with a hit are over-represented: about 1.4% of the library has one in this group of screens.

SMILES	ATG4B inh	UCH37 inh	Rin1-Abl PPI inh	TbMetRS inhib	Tb MetRS conf	Jurkat tox	Tb MetRS inh FP
O=C(Cc1cccc(Cl)c1)Nc1ccc(Br)cc1	-4.9	-0.1	-3.0	39.7*	60.7*	-0.6	38.8*
O=C(NN=Cc1ccc(Br)cc1)c1ccc(Cn2cccn2)o1	/	-3.1	/	/	/	/	/
C=CC(=O)Nc1cccc(Oc2ccnc3[nH]ccc23)c1	14.9	/	0.9	0.8	/	/	/
CN(c1ccc(C(=O)N2CCCCCC2)cc1)S(=O)(=O)c1ccccc1	1.2	-3.0	0.8	-0.2	/	/	/
Cc1cc(-c2ccc(C(C)C)c(S(=O)(=O)N3CCN(c4ccccn4)CC3)c2)on1	-0.3	0.2	1.6	8.0*	12.4*	50.5*	4.2
COc1ccc(CNC(=O)c2c(C)oc3c2C(=O)c2ccccc2C3=O)cc1	-3.5	10.6	0.3	0.1	/	/	/
CCOC(=O)/C(C#N)=N/Nc1ccccc1OC	5.8	/	-0.4	0.3	/	/	/
COc1ccccc1Cc1c(C2CCCCC2)nc2c3ccccc3ccn12	/	/	/	-2.3	/	/	/
COc1nc(N2CCOCC2)nc(C)c1[N+](=O)[O-]	30.0	9.3	-1.4	-1.3	/	/	/
Cc1cc(C)n(-c2nnc(C)n2/N=C/c2cc(Br)ccc2OCc2ccccc2)n1	-6.2	/	-3.3	6.4*	1.3	-2.1	3.7
COc1ccc(OCC(O)CNC(=O)Nc2ccccc2)cc1 (stereo not given)	-9.5	0.8	-2.0	9.4*	21.1*	7.5	10.6
O=C(Nc1cc(Cl)ccc1F)c1ccc(-n2cncn2)c([N+](=O)[O-])c1	3.9	2.2	0.8	21.8*	58.5*	-2.2	21.0*
O=C(CCc1nc2ccccc2c(=O)[nH]1)NCCN1C(=O)S/C(=C\c2ccc(Cl)cc2Cl)C1=O	7.2	-2.0	-3.9	2.1	/	/	/
O=C(NCC(O)COc1ccc([N+](=O)[O-])cc1)Nc1ccccc1 (stereo not given)	-3.3	4.5	-1.6	41.6*	61.9*	1.8	41.0*
Cc1cc(C)n(-c2nnc(C)n2/N=C/c2ccccc2OCc2ccccc2Cl)n1	9.3	/	3.3	0.5	/	/	/
CCc1nc2c(oc3ccccc32)c(=O)[nH]1	-2.8	-1.8	-1.4	-0.7	/	/	/
O=C(CC(=O)Nc1ccc(Br)cc1)Nc1ccc(Br)cc1	-1.6	0.8	1.2	7.0*	11.3*	-3.4	10.1
COc1cc(C2C(C#N)=C(N)Oc3cc(O)ccc32)cc2c1OCO2 (stereo not given)	-14.3	0.3	2.3	14.5*	2.5	36.1*	4.3
Brc1cccc(CNc2nc3ccccc3n2CCN2CCOCC2)c1	0.4	2.5	0.4	7.5*	20.3*	8.3	4.7
O=C(CCC(=O)OCc1ccc(Br)cc1)Nc1ccccc1	0.7	-0.5	-1.7	6.1*	13.8*	-3.4	5.5
CCn1c(SCC(=O)Nc2ccc3c(c2)OCO3)nnc1-c1cnccn1	-6.8	-0.4	-1.4	-0.7	/	/	/
O=C(COc1nsnc1N1CCOCC1)Nc1ccc(Cl)cc1	-11.6	3.4	-6.0	11.0*	22.8*	-10.2	7.1
O=S(=O)(Nn1c(O)c(C=C2N=c3ccccc3=N2)sc1=S)c1ccccc1	-3.2	/	0.9	55.2*	65.3*	-4.6	39.4*
Cc1cccc(CN2CCc3c([nH]c4ccccc34)C2)c1	14.7	/	0.3	5.8*	14.9*	12.6	6.8
O=C(NNC(=O)c1ccc(-n2cncn2)c([N+](=O)[O-])c1)c1ccc(Cl)cc1	-1.2	5.1	-3.3	59.5*	81.7*	1.1	64.7*
SMILES	ATG4B inh	UCH37 inh	Rin1-Abl PPI inh	TbMetRS inhib	Tb MetRS conf	Jurkat tox	Tb MetRS inh FP
CCOc1ccc(S(=O)(=O)NCCC2=CCCCC2)c2ccccc12	0.3	1.7	2.9	-0.7	/	/	/
O=C(O)CN1C(=O)/C(=C\c2ccc(OC(=O)c3ccco3)cc2)SC1=S	-4.5	16.6	0.2	8.8*	26.9*	-4.7	15.3
COc1ccccc1C1CC(c2ccc(Cl)cc2Cl)Nc2nc(N)nn21 (stereo not given)	-1.2	4.6	-1.4	6.6*	14.9*	0.3	7.1
Cc1ccccc1Cn1cc(NC(=O)c2nn(C)cc2Cl)cn1	4.1	4.8	2.4	0.3	/	/	/
COc1cc(CNc2nc3ccccc3[nH]2)cc(OC)c1OC	2.5	5.0	4.5	15.8*	31.8*	11.0	8.8
CC(=O)N1N=C(c2ccc(Cl)cc2)OC1c1ccc(C(C)C)cc1 (stereo not given)	-1.6	0.1	-1.3	-0.1	/	/	/
COc1cccc(/C=N/Nc2snc(SC)c2C#N)c1O	-23.6	/	-0.2	0.6	/	/	/
CCOC(=O)N1CCC(Nc2c(Nc3ccc(F)cc3)c(=O)c2=O)CC1	-16.1	3.2	4.1	36.2*	76.6*	12.5	40.3*
Cc1ccc2nc(NN=Cc3ccccc3F)nc(-c3ccccc3)c2c1	/	-85.7	/	/	/	/	/
Cc1ccc(-n2nnnc2SCC(=O)Nc2ccccc2N2CCCCC2)cc1C	12.3	-1.7	-5.8	-0.5	/	/	/
Cc1ccc(C(=O)CSc2nc3c([nH]2)c(=O)n(C)c(=O)n3C)cc1	7.8	-1.9	-5.6	-0.9	/	/	/
COc1ccc(NC(=O)C(NC(C)=O)C(=O)Nc2ccc(F)cc2)cc1 (stereo not given)	-6.1	3.5	0.4	9.6*	19.2*	-5.9	0.3
Cc1ccc2nc(NCc3ccccc3)[nH]c2c1	37.7	1.2	2.5	17.1*	27.8*	70.2*	13.2
O=C(CCNS(=O)(=O)c1cccc2nonc12)Nc1ccc(Cl)cc1	-3.0	0.2	-0.9	10.1*	21.3*	-0.3	6.1
C=CC(=O)Nc1cccc(Oc2ncnc3[nH]cc(-c4cnc5ccccc5c4)c23)c1	-0.1	0.9	-0.7	8.6*	29.7*	5.9	21.0*
O=[N+]([O-])c1ccc(CN2CCN(Cc3c[nH]c4ccccc34)CC2)cc1	-3.3	5.3	3.7	6.2*	18.9*	9.9	5.5
CCOc1ccc(-n2c(SCC(=O)Nc3ccc4c(c3)OCO4)nc3ccccc3c2=O)cc1	18.5	0.2	4.0	-1.1	/	/	/
CN(CC(=O)Nc1ccc(Cl)cc1)C(=O)c1cccc(S(=O)(=O)N(C)C)c1	11.1	1.6	-0.3	9.1*	18.9*	4.7	6.0
OC(c1cc(F)cc(Cl)c1)c1ncc(-c2cccc(C(F)(F)F)c2)[nH]1 (stereo not given)	/	/	-4.1	15.9*	45.1*	4.4	30.7*
N#CC(C#N)=NNc1ccc2cn[nH]c2c1	/	/	2.0	9.9*	23.7*	30.5*	54.0*
